# Test results taken from ChEMBL document CHEMBL3867440, “Hernandezine, a Bisbenzylisoquinoline Alkaloid with Selective Inhibitory Activity against Multidrug-Resistance-Linked ATP-Binding Cassette Drug Transporter ABCB1” (J Nat Prod, 2016).
# Columns and labels:
# [1] = test system: HEK293; assay: Inhibition of human wild-type ABCG2 transfected in HEK293 cells assessed as potentiation of mitoxantrone-induced cytotoxicity by measuring mitoxantrone resistance ratio at 3000 nM after 72 hrs by CCK8 assay relative to parental HEK293 cells
# [2] = molecular target: T1, ATP-dependent translocase ABCB1 (Homo sapiens, UniProt P08183); assay: Inhibition of ABCB1 in human KBV1 cells assessed as potentiation of colchicine-induced cytotoxicity by measuring colchicine resistance ratio at 1000 nM after 72 hrs by MTT assay relative to parental KB-3-1 cells (reference value: 55); type: cell-based; settings: kbv1, 72 h, 1 µM
# Outline: (§1)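 Cells were kept in drug-free DMEM with 10% FCS for 7 days before assay, then plated at 5000 cells/well for 24 h. Drug at various concentrations was added with a nontoxic fixed level of modulator for 72 h, and the read-out was MTT. IC50 came from fitted curves (≥3 experiments). RR = IC50 of the resistant line / IC50 of the parental line.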
# [3] = molecular target: T1, ATP-dependent translocase ABCB1; assay: Inhibition of ABCB1 in human KBV1 cells assessed as potentiation of doxorubicin-induced cytotoxicity by measuring doxorubicin resistance ratio at 1000 nM after 72 hrs by MTT assay relative to parental KB-3-1 cells (reference value: 34); type: cell-based; settings: kbv1, 72 h, 1 µM
# Outline: as §1
# [4] = test system: KB-V1; assay: Induction of apoptosis in human KBV1 cells assessed as necrotic cells at 1 uM after 48 hrs by Annexin V-FITC/propidium iodide staining based FACS analysis (reference value: 1%); type: functional
# [5] = test system: KB 3-1; assay: Induction of apoptosis in human KB-3-1 cells assessed as late apoptotic cells at 1 uM after 48 hrs by Annexin V-FITC/propidium iodide staining based FACS analysis (reference value: 5.8%); type: functional
# [6] = molecular target: T1, ATP-dependent translocase ABCB1; assay: Inhibition of ABCB1 in human NCI-ADR-RES cells assessed as potentiation of doxorubicin-induced cytotoxicity by measuring doxorubicin resistance ratio at 1000 nM after 72 hrs by MTT assay relative to parental OVCAR8 cells (reference value: 46); type: cell-based; settings: ovcar-8, 72 h, 1 µM
# Outline: as §1
# [7] = molecular target: T1, ATP-dependent translocase ABCB1; assay: Inhibition of human ABCB1 transfected in HEK293 cells assessed as potentiation of doxorubicin-induced cytotoxicity by measuring doxorubicin resistance ratio at 1000 nM after 72 hrs by CCK8 assay relative to parental HEK293 cells (reference value: 96); type: cell-based; settings: hek293, 72 h, 1 µM
# [8] = molecular target: T1, ATP-dependent translocase ABCB1; assay: Inhibition of ABCB1 in human NCI-ADR-RES cells assessed as potentiation of colchicine-induced cytotoxicity by measuring colchicine resistance ratio at 1000 nM after 72 hrs by MTT assay relative to parental OVCAR8 cells (reference value: 59); type: cell-based; settings: ovcar-8, 72 h, 1 µM
# Outline: as §1
# [9] = test system: KB-V1; assay: Induction of apoptosis in human KBV1 cells assessed as early apoptotic cells at 1 uM after 48 hrs by Annexin V-FITC/propidium iodide staining based FACS analysis (reference value: 5.3%); type: functional
# [10] = test system: KB-V1; assay: Induction of apoptosis in human KBV1 cells assessed as late apoptotic cells at 1 uM after 48 hrs by Annexin V-FITC/propidium iodide staining based FACS analysis (reference value: 7.6%); type: functional
# [11] = test system: KB 3-1; assay: Potentiation of colchicine-induced apoptosis in human KB-3-1 cells assessed as early apoptotic cells at 1 uM after 48 hrs by Annexin V-FITC/propidium iodide staining based FACS analysis (reference value: 30.5%); type: functional
# [12] = test system: KB 3-1; assay: Potentiation of colchicine-induced apoptosis in human KB-3-1 cells assessed as late apoptotic cells at 1 uM after 48 hrs by Annexin V-FITC/propidium iodide staining based FACS analysis (reference value: 25.7%); type: functional
# [13] = test system: KB 3-1; assay: Potentiation of colchicine-induced apoptosis in human KB-3-1 cells assessed as viable cells at 1 uM after 48 hrs by Annexin V-FITC/propidium iodide staining based FACS analysis (reference value: 38.9%); type: functional; settings: KB 3-1, 48 h, read-out: Activity
# [14] = molecular target: T1, ATP-dependent translocase ABCB1; assay: Inhibition of ABCB1 in human KBV1 cells assessed as potentiation of vincristine-induced cytotoxicity by measuring vincristine resistance ratio at 1000 nM after 72 hrs by MTT assay relative to parental KB-3-1 cells (reference value: 356); type: cell-based; settings: kbv1, 72 h, 1 µM
# Outline: as §1
# [15] = test system: KB 3-1; assay: Induction of apoptosis in human KB-3-1 cells assessed as early apoptotic cells at 1 uM after 48 hrs by Annexin V-FITC/propidium iodide staining based FACS analysis (reference value: 5.1%); type: functional
# [16] = test system: KB-V1; assay: Induction of apoptosis in human KBV1 cells assessed as viable cells at 1 uM after 48 hrs by Annexin V-FITC/propidium iodide staining based FACS analysis (reference value: 86.1%); type: functional; settings: KB-V1, 48 h, read-out: Activity
# [17] = test system: KB 3-1; assay: Potentiation of colchicine-induced apoptosis in human KB-3-1 cells assessed as necrotic cells at 1 uM after 48 hrs by Annexin V-FITC/propidium iodide staining based FACS analysis (reference value: 4.9%); type: functional
# [18] = test system: KB 3-1; assay: Induction of apoptosis in human KB-3-1 cells assessed as necrotic cells at 1 uM after 48 hrs by Annexin V-FITC/propidium iodide staining based FACS analysis (reference value: 0.7%); type: functional
# [19] = test system: KB 3-1; assay: Induction of apoptosis in human KB-3-1 cells assessed as viable cells at 1 uM after 48 hrs by Annexin V-FITC/propidium iodide staining based FACS analysis (reference value: 88.4%); type: functional; settings: KB 3-1, 48 h, read-out: Activity
# [20] = molecular target: T1, ATP-dependent translocase ABCB1; assay: Inhibition of ABCB1 in human NCI-ADR-RES cells assessed as potentiation of vincristine-induced cytotoxicity by measuring vincristine resistance ratio at 1000 nM after 72 hrs by MTT assay relative to parental OVCAR8 cells (reference value: 435); type: cell-based; settings: ovcar-8, 72 h, 1 µM
# Outline: as §1
# T1 sequence (P08183 whole entry): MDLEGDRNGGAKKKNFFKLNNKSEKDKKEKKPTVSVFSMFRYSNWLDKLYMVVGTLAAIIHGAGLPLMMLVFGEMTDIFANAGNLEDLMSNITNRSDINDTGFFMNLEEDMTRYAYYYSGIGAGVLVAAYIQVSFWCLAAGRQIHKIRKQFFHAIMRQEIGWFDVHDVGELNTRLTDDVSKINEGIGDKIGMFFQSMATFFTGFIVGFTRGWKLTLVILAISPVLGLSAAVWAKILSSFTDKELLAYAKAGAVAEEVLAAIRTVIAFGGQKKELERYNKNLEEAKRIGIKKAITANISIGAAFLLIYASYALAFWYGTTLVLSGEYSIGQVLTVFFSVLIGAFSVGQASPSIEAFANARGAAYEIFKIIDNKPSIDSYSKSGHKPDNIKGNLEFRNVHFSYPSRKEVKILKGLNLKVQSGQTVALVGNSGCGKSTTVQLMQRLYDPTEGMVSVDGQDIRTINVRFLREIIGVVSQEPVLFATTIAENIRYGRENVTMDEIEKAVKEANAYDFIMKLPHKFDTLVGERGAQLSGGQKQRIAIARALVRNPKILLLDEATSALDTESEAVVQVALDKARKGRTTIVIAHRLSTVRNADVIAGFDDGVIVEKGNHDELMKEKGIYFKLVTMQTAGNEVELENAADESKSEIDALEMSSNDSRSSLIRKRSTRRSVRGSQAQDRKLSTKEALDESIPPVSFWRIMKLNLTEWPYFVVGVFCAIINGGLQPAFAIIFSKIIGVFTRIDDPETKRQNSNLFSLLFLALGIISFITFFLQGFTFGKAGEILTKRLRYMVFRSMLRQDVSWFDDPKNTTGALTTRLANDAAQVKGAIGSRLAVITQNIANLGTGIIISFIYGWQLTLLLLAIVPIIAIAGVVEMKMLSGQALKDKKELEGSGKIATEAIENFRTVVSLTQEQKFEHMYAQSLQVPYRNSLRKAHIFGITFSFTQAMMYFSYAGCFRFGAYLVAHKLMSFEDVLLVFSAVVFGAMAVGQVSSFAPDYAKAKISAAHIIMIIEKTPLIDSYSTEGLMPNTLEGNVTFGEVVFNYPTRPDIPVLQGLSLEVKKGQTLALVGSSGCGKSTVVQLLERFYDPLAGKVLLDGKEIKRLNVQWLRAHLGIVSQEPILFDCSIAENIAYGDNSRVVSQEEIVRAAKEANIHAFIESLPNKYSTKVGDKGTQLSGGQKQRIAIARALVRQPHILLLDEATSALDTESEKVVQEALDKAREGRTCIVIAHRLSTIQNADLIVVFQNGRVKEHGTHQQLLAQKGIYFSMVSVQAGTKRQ
Compound,Ratio [1],Ratio [2],Ratio [3],Activity [4] [%],Activity [5] [%],Ratio [6],Ratio [7],Ratio [8],Activity [9] [%],Activity [10] [%],Activity [11] [%],Activity [12] [%],viability at 1 µM [13] [%],Ratio [14],Activity [15] [%],viability at 1 µM [16] [%],Activity [17] [%],Activity [18] [%],viability at 1 µM [19] [%],Ratio [20]
COc1ccc2c3c([nH]c2c1)[C@H](C=C(C)C)N1C(=O)[C@@H]2CCCN2C(=O)[C@@H]1C3,7,,,,,,,,,,,,,,,,,,,
COc1cc2c(cc1OC)CN(CCc1ccc(NC(=O)c3cc(OC)c(OC)cc3NC(=O)c3cnc4ccccc4c3)cc1)CC2 [TARIQUIDAR],,1,1,0.2,4.4,3,5,1,3.5,5.2,30.2,27,37.2,1,3.3,91.1,5.6,0.2,92.1,4
